The source of these data is ChEMBL document CHEMBL4393708, “Pyridinylimidazoles as dual glycogen synthase kinase 3β/p38α mitogen-activated protein kinase inhibitors” (Eur J Med Chem, 2019).

The target of assay [1] is Glycogen synthase kinase-3 beta (Homo sapiens, UniProt P49841). Description: Inhibition of human recombinant GSK3beta at 1 uM using Ulight-CFFKNIVTPRTPPPSQGK-amide as substrate measured after 90 mins in presence of ATP by LANCE assay relative to control. The method, boiled down:
(§1)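 Kinase panel run by an outside provider (Eurofins Cerep) in a LANCE assay, single test concentration of 1 µM, results as percent inhibition.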

For assay [2], the target named is Ephrin type-B receptor 4 (Homo sapiens) (UniProt P54760). The assay is described as follows: Inhibition of human recombinant EPHB4 at 1 uM using Ulight-TK peptide as substrate measured after 90 mins in presence of ATP by LANCE assay relative to control. The method, boiled down: as §1
Sequence of Ephrin type-B receptor 4 (Homo sapiens) (P54760 whole entry): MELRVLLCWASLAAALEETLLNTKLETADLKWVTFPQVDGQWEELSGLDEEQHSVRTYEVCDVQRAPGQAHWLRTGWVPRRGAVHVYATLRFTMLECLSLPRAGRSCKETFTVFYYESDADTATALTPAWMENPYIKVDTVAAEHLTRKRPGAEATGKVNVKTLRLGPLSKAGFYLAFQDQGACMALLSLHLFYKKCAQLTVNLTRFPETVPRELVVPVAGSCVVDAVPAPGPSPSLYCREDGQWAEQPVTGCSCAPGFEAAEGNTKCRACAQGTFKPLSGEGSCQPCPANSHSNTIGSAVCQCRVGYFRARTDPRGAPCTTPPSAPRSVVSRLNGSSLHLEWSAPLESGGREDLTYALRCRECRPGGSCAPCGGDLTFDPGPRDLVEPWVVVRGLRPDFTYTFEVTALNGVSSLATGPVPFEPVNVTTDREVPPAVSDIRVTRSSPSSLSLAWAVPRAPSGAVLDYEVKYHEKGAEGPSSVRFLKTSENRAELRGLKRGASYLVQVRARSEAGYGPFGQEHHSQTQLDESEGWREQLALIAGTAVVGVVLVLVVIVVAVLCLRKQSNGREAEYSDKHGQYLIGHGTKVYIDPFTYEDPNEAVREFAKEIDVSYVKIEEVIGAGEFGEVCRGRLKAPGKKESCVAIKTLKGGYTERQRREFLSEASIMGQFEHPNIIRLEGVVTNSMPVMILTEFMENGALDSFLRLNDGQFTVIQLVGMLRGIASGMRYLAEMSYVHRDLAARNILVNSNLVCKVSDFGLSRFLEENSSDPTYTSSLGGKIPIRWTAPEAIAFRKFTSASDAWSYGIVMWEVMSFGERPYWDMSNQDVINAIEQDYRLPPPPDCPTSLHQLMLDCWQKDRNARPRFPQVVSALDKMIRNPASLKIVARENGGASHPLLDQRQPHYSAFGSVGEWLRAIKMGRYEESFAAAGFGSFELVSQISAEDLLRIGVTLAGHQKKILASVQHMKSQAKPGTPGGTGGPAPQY
For orientation: In TR-FRET formats the signal depends on donor and acceptor labels being close together.

Assay [3] addresses Serine/threonine-protein kinase pim-2 (Homo sapiens) (UniProt Q9P1W9). Description: Inhibition of human recombinant PIM2 at 1 uM using CREBtide as substrate measured after 60 mins in presence of ATP by LANCE assay relative to control. The method, boiled down:
as §1

Sequence of Serine/threonine-protein kinase pim-2 (Homo sapiens) (Q9P1W9 whole entry, looked up): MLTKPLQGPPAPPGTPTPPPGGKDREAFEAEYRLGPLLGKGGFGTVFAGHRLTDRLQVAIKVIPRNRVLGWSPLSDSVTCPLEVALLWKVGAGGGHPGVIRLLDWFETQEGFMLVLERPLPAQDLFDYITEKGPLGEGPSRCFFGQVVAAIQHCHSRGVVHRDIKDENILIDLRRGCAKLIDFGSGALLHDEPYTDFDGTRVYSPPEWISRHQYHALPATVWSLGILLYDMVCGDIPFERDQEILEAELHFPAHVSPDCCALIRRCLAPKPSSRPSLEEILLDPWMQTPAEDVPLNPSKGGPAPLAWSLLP
Sequence of Glycogen synthase kinase-3 beta (P49841 whole entry, looked up): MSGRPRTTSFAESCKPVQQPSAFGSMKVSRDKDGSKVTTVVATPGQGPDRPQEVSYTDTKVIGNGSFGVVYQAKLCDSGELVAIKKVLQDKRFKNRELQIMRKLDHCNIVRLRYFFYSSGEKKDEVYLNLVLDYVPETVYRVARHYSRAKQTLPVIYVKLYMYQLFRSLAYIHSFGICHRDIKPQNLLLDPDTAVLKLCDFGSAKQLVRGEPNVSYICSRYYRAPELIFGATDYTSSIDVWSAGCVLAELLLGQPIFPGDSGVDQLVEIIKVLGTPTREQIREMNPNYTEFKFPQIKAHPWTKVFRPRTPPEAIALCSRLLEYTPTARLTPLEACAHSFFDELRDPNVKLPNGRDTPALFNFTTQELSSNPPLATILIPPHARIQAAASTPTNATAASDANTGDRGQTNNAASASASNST

Take `CCc1nc(-c2ccc(F)cc2)c(-c2ccnc(NC(=O)C3CC3)c2)[nH]1`: the results for the inhibition in assay [1], in assay [2] and in assay [3] were 97%, 94.7% and -0.24%, respectively.
